# Bioassay records from PubChem.
# MIN6 prolif: inducers of MIN6 beta-cell proliferation, primary screen, ATP luminescence, uHTS; MIN6 cells proliferation, ATPlite luminescence, 48 h; cells starved in 0.2% serum; 100% = growth in 10% serum; proliferation, % at 10 µM; 330,000 tested, 0.29% active; AID 2380, 2010;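 active = compounds whose signal lies at least 3.5 SD above the mean of all wells on their plate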;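 note: 0% = DMSO-treated cells in low-serum medium and 100% = 10% serum control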
# PG9 Ab binder: binders of HIV-1 gp120 antibody PG9, primary screen, biochemical, TR-FRET | HIV-1 gp120 / PG9 antibody interaction | TR-FRET gp120-PG9 antibody binding | inhibition, % at 6.7 µM | 360,000 tested, 0.43% active; in the data active = inhibition above about 8.5%
# T cruzi inh: inhibitors of intracellular T. cruzi growth, primary screen, luminescence, NIH3T3 host cells | 300,000 tested, 1.4% active | T. cruzi beta-gal in NIH3T3, 90 h | inhibition, % (concentration not given with the values);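 active = mean inhibition across valid replicates above about 55%, limit read from the data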;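 note: signal also drops with host cell toxicity which is not excluded here; 0% = plate median of DMSO wells and 100% = zero luminescence signal; higher percent means less beta-gal luminescence so fewer parasites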
#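 Assay system: NIH/3T3 fibroblasts plus reporter T. cruzi. Amount: NIH/3T3 cells, 5,000 per well. Buffer or medium: DMEM, 2% fetal bovine serum. Doses: compound pinned at 50 nL/well, DMSO. Schedule: ≥90 h infection period, 3 h prior cell attachment. Signal: luminescent β-galactosidase signal after 60 min lysis. Read-out: parasite load inhibition, %.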
# H9c2 TAG inh: inhibitors of triacylglycerol accumulation, primary screen, cell-based, uHTS, fluorescence, H9c2; inhibition, % at 12.5 µM; H9c2 cells, Nile Red lipid (TAG) fluorescence; cells loaded with 200 µM oleic acid; 230,000 tested, 0.66% active;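 active = pattern-corrected inhibition of lipid staining of at least 50% with the nuclear-stain viability signal not falling by more than 50%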;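 note: 0% = DMSO wells and 100% = triacsin C control wells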
# hiPSC survival: enhancers of single-cell hiPSC survival, primary screen, ATPlite luminescence | survival enhancement, % at 20 µM | 100% = ROCK inhibitor wells, 0% = DMSO | AID 602274, 2012 | 360,000 tested, 0.044% active; in the data active = survival enhancement above about 18%;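 note: cells exposed to compounds for 16 hours before the ATP read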
# NR1D1 modulator: modulators of Rev-erb alpha DNA binding, primary screen, biochemical, FITC-DNA, fluorescence polarization, uHTS | activity, % at 10 µM | Rev-erbα–FITC-DNA binding, 90 min | 370,000 tested, 0.79% active | Nuclear receptor subfamily 1 group D member 1 (Homo sapiens), P20393;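 active = activity above about 14%, limit read from the data; passing the limit was not always enough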;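 note: 0% = DMSO wells with 35 nM protein and 100% = DMSO wells with 750 nM protein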
# Target sequence (P20393 whole entry, looked up): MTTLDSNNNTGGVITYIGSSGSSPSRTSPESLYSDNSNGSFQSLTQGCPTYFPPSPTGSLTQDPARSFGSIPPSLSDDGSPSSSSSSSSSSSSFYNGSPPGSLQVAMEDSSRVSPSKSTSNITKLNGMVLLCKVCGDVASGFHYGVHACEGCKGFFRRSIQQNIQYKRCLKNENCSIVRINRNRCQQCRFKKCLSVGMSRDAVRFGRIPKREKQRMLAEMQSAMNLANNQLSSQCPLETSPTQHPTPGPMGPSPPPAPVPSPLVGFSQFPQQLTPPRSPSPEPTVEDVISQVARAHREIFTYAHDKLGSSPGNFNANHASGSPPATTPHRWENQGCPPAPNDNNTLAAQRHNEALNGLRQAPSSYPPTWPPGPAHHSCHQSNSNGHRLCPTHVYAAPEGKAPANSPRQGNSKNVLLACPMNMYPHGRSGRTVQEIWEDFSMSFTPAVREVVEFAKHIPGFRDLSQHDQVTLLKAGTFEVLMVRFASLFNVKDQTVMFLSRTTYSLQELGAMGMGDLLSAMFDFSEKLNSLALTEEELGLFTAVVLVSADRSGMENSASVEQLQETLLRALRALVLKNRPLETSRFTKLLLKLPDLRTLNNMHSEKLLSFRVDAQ
# * marks the source's active call; other numbers are inactive results; ? = inconclusive; · = not tested or not shown. Most compounds without a hit are left out; they make up all but 2.9% or so of the library.
SMILES,MIN6 prolif,PG9 Ab binder,T cruzi inh,H9c2 TAG inh,hiPSC survival,NR1D1 modulator
Nc1c(N(CCC2=CCCCC2)C(=O)c2ccc([N+](=O)[O-])o2)c(=O)[nH]c(=O)n1Cc1ccccc1,-8,0,66*,3,0,-3
Cc1ccc(NC(=O)C2CC2C)cc1S(=O)(=O)N1CCOCC1 (centres undefined),-2,1,60*,2,0,3
CCN(CC)Cc1c(O)ccc2c1O/C(=C\C=C\c1ccccc1)C2=O,-6,-5,60*,65,2,5
CN(NC(=O)c1ccccc1Cl)c1ncc(C(F)(F)F)cc1Cl,-1,-2,-16,-10,0,3
CCCSc1nnc(Sc2nnnn2-c2ccccc2)s1,-6,-1,55*,·,-4,8
O=C(Oc1ccc2ccc(=O)oc2c1)c1ccco1,3,-2,64*,5,1,-6
O=C(Nc1ccc(-c2csc(-c3ccccc3)n2)cc1)c1ccccc1Cl,-2,-1,62*,·,0,4
Nc1c(C(=O)NCCc2ccc(Cl)cc2)sc2ccc(S(=O)(=O)N3CCCCC3)cc12,-5,0,59*,·,·,13
c1ccc(CCNc2ccnc3cc4ccccc4cc23)cc1,·,-13,59*,104*,-3,6
CCOC(=O)c1ccccc1NC(=S)N1CCC(N2CCCCC2)CC1,0,1,7,·,-2,3
Clc1ccc(COc2ccccc2CNCc2cccnc2)cc1,1,1,?,·,7,3
Cc1cccc(C(C)(C)C)c1OCCn1ccnc1,-5,-1,30,-12,5,8
O=[N+]([O-])c1c(Nc2ccc(O)cc2)cc(Cl)c2nonc12,-5,2,64*,·,1,0
Cc1cc(C)c2c(N)c(C(=O)c3ccc(Cl)cc3Cl)sc2n1,0,-2,39,·,4,-2
CCN1CCCc2cc(CN(CCN3CCOCC3)C(=S)Nc3ccccc3C)ccc21,0,-3,35,-9,0,0
Brc1ccccc1CN1CCN(Cc2c[nH]c3ccccc23)CC1,-7,1,7,·,·,3
CN(CCCNC(=O)c1cc2c(Cl)nc3ccccc3c2s1)Cc1ccccc1,-6,-2,69*,·,-2,1
COc1ccc(NC(=O)Cc2c(C)n(C(=O)c3ccc(Cl)cc3)c3ccc(OC)cc23)cc1,-4,-1,44,36,-1,2
Brc1ccc(-c2ccc(/C=N/Nc3nc4ccccc4[nH]3)o2)cc1,-6,-1,62*,·,-5,8
O=C(c1[nH]c(C(F)(F)F)nc1-c1ccccc1)N1CCN(c2ccc(C(F)(F)F)cn2)CC1,·,2,·,·,-4,-5
O=C(NNc1nc2ccc(F)cc2s1)c1cccc(F)c1,-4,0,67*,6,3,4
O=C(NCc1cccnc1)C(=O)NCC(c1ccco1)N1CCN(c2ccccc2)CC1 (centres undefined),0,-2,-21,·,0,1
CCOc1ccc(C(=O)Nc2c(C(=O)N3CCC(N4CCCCC4)CC3)oc3ccccc23)cc1,-1,1,58*,·,0,0
CCCCCn1c(SCC(=O)c2ccccc2)nc2cc(C(=O)NCc3ccco3)ccc2c1=O,·,1,·,16,-1,-3
Cc1oc(-c2ccccc2Cl)nc1CN1CCCC1c1ccc(F)cc1 (centres undefined),-4,1,31,·,-1,0
SMILES,MIN6 prolif,PG9 Ab binder,T cruzi inh,H9c2 TAG inh,hiPSC survival,NR1D1 modulator
CCOC(=O)c1cnc2c(-c3ccccc3)cnn2c1C,-4,-1,-21,·,-2,-2
O=C(OCC(=O)c1c[nH]c2ccccc12)c1ccc([N+](=O)[O-])s1,-5,-1,61*,23,-2,0
O=C(COc1ccc([N+](=O)[O-])cc1)N(Cc1ccccc1)Cc1ccccc1,0,0,8,·,0,3
COc1ccc(N2CCN(C(=O)CSc3ncn[nH]3)CC2)cc1,-1,2,-5,-13,0,-6
C/C(Cn1nnc([N+](=O)[O-])n1)=N\NC(=O)c1ccc(O)cc1O,0,-3,?,3,0,-2
O=c1c2cnn(-c3ccccc3)c2ncn1Cc1cccnc1,0,1,7,3,11,0
COc1ccc(-c2cn(-c3ccc(Br)cc3)c3[n+]2CCS3)cc1,-6,0,29,·,-2,-1
O=c1ccsn1Cc1ccccc1,-5,1,67*,-9,-3,-3
Cc1[nH]n(-c2ccccc2)c(=O)c1N=Nc1cccc(Cl)c1,1,1,-4,·,-1,6
CNC(=S)/N=C/NOCc1ccc(Cl)cc1Cl,-4,-4,74*,-11,2,1
O=C(N/N=C/c1cc2c(cc1Br)OCO2)c1c[nH]c2ccccc12,-3,-2,62*,11,-2,-3
O=C(Nc1nc(-c2ccco2)c(-c2ccco2)s1)c1ccc(F)cc1F,-5,-10,·,10,0,-13
Cc1ccc(S(=O)(=O)Nc2ncc(C(F)(F)F)cc2Cl)cc1,1,1,3,0,1,-14
N#C/C(C(=O)Nc1ccc(Cl)cc1)=C(/S)Nc1ccccc1,-7,2,79*,·,0,0
O=C1OCC2=C1C(c1ccc3c(c1)OCO3)c1cc3c(cc1O2)OCO3 (centres undefined),·,0,·,28,-1,1
Oc1ccc(Nc2nc(N3CCCC3)c3ccccc3n2)cc1,-3,2,59*,52*,-1,-1
O=C(CNc1ccc2ccccc2c1)N/N=C/c1ccc([N+](=O)[O-])o1,-6,-3,68*,11,-5,-1
O=C(NCc1ccc2c(c1)OCO2)c1ccc2c(c1)OCO2,0,-2,-12,2,0,5
CCOC(=O)C1(CCOc2ccccc2)CCN(Cc2cccc3c2OCO3)CC1,-4,-1,65*,-11,0,7
